Bioassay records as filed in PubChem.
Rad51 HR inh: Rad51 (human) homologous recombination inhibition; AID 1385; 0.085% of 200,000 active; hRad51 DNA strand exchange, fluorescence dequenching; Q06609; inhibition, % at 10 µM;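 active = inhibition above 40% at the single screening dose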;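 note: 0% = DMSO control wells and 100% = blanks with heterologous ssDNA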
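Material: human Rad51–ssDNA filaments; Probe or stimulus: labelled 47-mer dsDNA for strand exchange; Doses: single 10 µM dose; Incubation: 37 °C 15-min filament assembly, 30-min compound preincubation, 15-min exchange; Technique: FRET fluorescence dequenching, excitation 485 nm, emission 520 nm; Measure: Fluorescence-based percent inhibition, control- and blank-normalised; Benchmarks: plate control and blank wells.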
Wee1 stabilizer: blocks degradation of human Wee1 kinase | P30291 | HeLa Luc-Wee1K328M stability, luciferase luminescence; 100% = proteasome inhibitor MG132 effect | reporter increase, % at 5 µM | 1.2% of 220,000 active;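 active = activation above the mean of all tested compounds plus 3 SD, set per screening run, cut at about 8.8% in these data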;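 note: cells exposed to compound for 20 h before luminescence read; 0% = DMSO alone and 100% = MG132 at 30 µM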
Target sequence (P30291 whole entry K328M): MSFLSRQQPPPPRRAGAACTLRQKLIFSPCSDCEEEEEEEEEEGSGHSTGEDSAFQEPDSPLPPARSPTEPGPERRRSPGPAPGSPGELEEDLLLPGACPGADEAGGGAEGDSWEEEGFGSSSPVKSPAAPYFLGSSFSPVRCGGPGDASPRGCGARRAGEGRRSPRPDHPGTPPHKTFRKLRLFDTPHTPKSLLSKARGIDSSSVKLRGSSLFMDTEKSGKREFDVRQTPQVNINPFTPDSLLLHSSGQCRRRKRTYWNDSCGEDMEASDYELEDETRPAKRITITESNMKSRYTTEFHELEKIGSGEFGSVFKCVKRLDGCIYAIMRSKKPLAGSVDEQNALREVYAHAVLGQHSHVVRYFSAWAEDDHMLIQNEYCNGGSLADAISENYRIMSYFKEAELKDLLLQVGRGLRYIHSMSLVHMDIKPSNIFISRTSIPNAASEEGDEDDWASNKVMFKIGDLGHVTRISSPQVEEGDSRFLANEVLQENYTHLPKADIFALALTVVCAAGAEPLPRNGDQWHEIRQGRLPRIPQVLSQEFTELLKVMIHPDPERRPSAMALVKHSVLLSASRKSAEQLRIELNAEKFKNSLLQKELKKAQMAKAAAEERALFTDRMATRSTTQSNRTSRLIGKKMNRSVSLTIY
RBBP9 inhibitor: inhibitors of human serine hydrolase RBBP9; 0.2% of 220,000 active; inhibition, % at 7.94 µM; AID 1515; recombinant RBBP9, FP-Rh probe fluorescence polarization; O75884;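 active = inhibition above the campaign mean of all tested compounds plus 3 SD, cut at about 14% in these data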;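 note: plate controls were DMSO wells with RBBP9 for no effect and wells lacking RBBP9 protein for full effect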
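Test system: recombinant human RBBP9; Timing: 30 min then 45 min, 25 °C; Detection: fluorescence polarization; Control set: RBBP9 with DMSO as uninhibited control, no-protein wells as full inhibition; Compound dosing: one concentration, 7.94 µM nominal, 0.794% DMSO; Probe or stimulus: FP-Rh activity-based probe, 375 nM before mixing.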
DNA FID counter: counter-screen for HCV NS3 helicase inhibitors: DNA intercalator displacement; inhibition, % at 7.9 µM; AID 1845; 0.17% of 290,000 active; DNA fluorescent intercalator displacement, fluorescence; in the data active = inhibition above about 37%;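 note: 0% = vehicle and 100% = reference compound; higher means more ethidium bromide displaced from hairpin DNA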
The depositor's hits bear a star; . = no result shown. The list is not random: actives were taken first. Their share in the collection is about 1.2%.

SMILES	Rad51 HR inh	Wee1 stabilizer	RBBP9 inhibitor	DNA FID counter
CCOC(=O)c1c(-c2ccccc2)oc2ccc(OCC(O)CNCCN(C)C)cc12 (configuration not stated)	.	.	.	51*
CCCOc1ccc(C(=O)Nc2ccc(S(=O)(=O)Nc3cc(C)nc(C)n3)cc2)cc1	4	5	-10	-25
COc1cc(NC(=O)COC(=O)/C=C/c2ccccc2Cl)cc(OC)c1	1	9.0*	-4	-2
S=C1c2ccccc2CN1c1ccccc1	11	1	-5	1
Cc1ccc(NC(=O)C2SC(=Nc3ccccc3)C(C(=O)Nc3ccc(Cl)cc3)=C2N)cc1 (configuration not stated)	.	-3	-8	-1
FC(F)(F)c1cccc(Cc2noc(CN3CCC(c4ccncc4)CC3)n2)c1	.	-2	5	-17
CCCCNC(=O)c1cn(CC)c2ccc(S(=O)(=O)N3CCCC3)cc2c1=O	.	.	.	-2
CCSc1nc2c(c(=O)[nH]1)C(C(C)C)C(C#N)=C(N)O2 (configuration not stated)	-2	9.1*	6	-8
CN(C)CCCNC(=O)c1cc(Br)ccc1O	23	-3	-6	2
Cc1ccnc(NC(=O)CSc2nnc3c(n2)[nH]c2ccccc23)c1	-6	0	-9	7
CC(=O)N(c1ccc(C)cc1)S(=O)(=O)c1ccc(Cl)cc1	1	1	-1	-5
C[C@H](NC(=O)[C@@H]1Cc2ccccc2CN1)C(=O)NCC1CCCO1 (some centres not stated)	.	.	.	2
COCCCNC(=O)c1ccccc1Oc1ccccc1	-11	14*	-7	-6
Cc1ccccc1S(=O)(=O)NCc1ccc(N2CCN(C)CC2)cc1	.	0	-9	9
COc1ccc(CC(NC(C)=O)C(=O)NC2CCN(c3nc(C)cc(C)c3C#N)CC2)c(OC)c1 (configuration not stated)	1	9.4*	-11	-20
CCOC(=O)/C(=N\Nc1cc(Cl)ccc1Cl)N1CC(C)OC(C)C1 (configuration not stated)	42*	-1	-10	-3
CCOC(=O)/C=c1\sc2n(c1=O)CCN=2	1	-1	-8	2
O=C(O)c1ccccc1-c1ccccc1C(=O)NNc1ccc([N+](=O)[O-])cc1	-25	4	2	-14
O=C(NNC(=O)C1CC1c1ccccc1)c1cccc([N+](=O)[O-])c1 (configuration not stated)	0	11*	0	0
Cc1ccccc1OCCCCc1c(C)n[nH]c1C	-3	10*	-8	-14
CC(C)n1c(=S)[nH]c2scc(-c3cccs3)c2c1=O	4	9.1*	-9	-12
COc1ccc(NC(=O)CNS(=O)(=O)c2ccc(Cl)cc2)cc1	-10	5	-9	-2
O=C(NC(=S)NCCN1CCOCC1)c1ccc(F)cc1	1	1	-5	-1
CC(=O)c1ccc(N2CCN(C(=O)/C=C/c3ccc(S(=O)(=O)N4CCOCC4)cc3)CC2)cc1	-9	4	-7	-4
Cc1nn(C)c(C)c1S(=O)(=O)N(CC(=O)NCCCN1CC(C)CC(C)C1)c1ccc(C(C)C)cc1 (configuration not stated)	.	.	.	39.5*
SMILES	Rad51 HR inh	Wee1 stabilizer	RBBP9 inhibitor	DNA FID counter
O=C(Cc1ccc(Cl)cc1)NCCS(=O)c1ccc(Cl)cc1 (configuration not stated)	130*	-2	-9	-7
CCN1C(=O)/C(=C\c2cccn2-c2ccc([N+](=O)[O-])cc2)N(CC)C1=S	.	9.5*	5	7
O=C(CC1NCCNC1=O)Nc1cccc([N+](=O)[O-])c1 (configuration not stated)	1	0	-8	0
O=CN/C=C/c1cc(O)ccc1O	2	2	39*	-1
Cc1cc(C)cc(N(C(=O)c2csnn2)C(C(=O)NC(C)(C)C)c2cccnc2)c1 (configuration not stated)	0	1	-7	-5
NNC(=O)Cn1c(-c2ccccc2)cc2ccccc21	.	.	.	-11
O=C(CCCN1C(=O)/C(=C\c2cccs2)SC1=S)NNC(=O)c1ccncc1	2	-1	-10	-5
Nc1cccc2nc3ccccc3cc12	11	2	1	45*
Cc1cc(C)c2c(=O)[nH]c(SCC(=O)N(C)C)nc2n1	.	4	-1	75*
C[C@H](NC(=O)OC(C)(C)C)C(=O)N/N=C/C1=Cc2ccccc2OC1	.	9.7*	6	-24
CCn1cc(S(=O)(=O)NCCc2ccccc2OC)cn1	.	.	.	-7
CCCC[C@@H](CNC)NC[C@H](NCCCCC1CCCCC1)C(C)C	.	.	.	13
COc1cc(CNCCN2CCOCC2)ccc1OCc1ccc(Cl)cc1	-1	-2	-7	16
NS(=O)(=O)c1ccc(CCNC(=O)COc2ccc3c4c(c(=O)oc3c2)CCC4)cc1	.	.	.	88*
COc1cc2nc(=S)n(CCCN3CCOCC3)c(N)c2cc1OC	-19	2	-1	45*
COc1ccc2nc(SCC(=O)c3ccco3)[nH]c2c1	0	9.1*	-6	2
COc1cc(NC(=O)COc2ccc(C)c(C)c2)ccc1NC(=O)c1ccco1	.	.	.	-38
COC(=O)/C=c1/sc2n(c1=O)CCN=2	-8	9.2*	-5	1
CCN1CCN(Cc2cccc(Oc3ccc(Cl)cc3)c2)CC1	.	-2	-1	16
CCNc1nc(NC(C)(C)C)nc(N2CCCCC2)n1	-15	0	11	15
CC(C)(C)CC(=O)Nc1ccccc1N1CCN(c2ccc(F)cc2)CC1	.	.	.	-35
COc1ccc2[nH]c3c(C)c4ccncc4c(C)c3c2c1	47*	-1	6	77*
CCOCCCNC(=O)/C(C#N)=C/c1cc(OC)c(O)c([N+](=O)[O-])c1	-20	0	-5	-3
CCOC(=O)C1(Cc2cccc(F)c2)CCN(CC(O)CO)CC1 (configuration not stated)	-7	10*	-5	-1
O=C(NC(=S)N1CCN(C/C=C/c2ccccc2)CC1)c1ccco1	3	9.6*	-5	-25
SMILES	Rad51 HR inh	Wee1 stabilizer	RBBP9 inhibitor	DNA FID counter
Oc1ccc(C(c2nnnn2CCc2ccccc2)N2CCN(c3nc4ccccc4s3)CC2)cc1 (configuration not stated)	5	0	-1	-3
CSCC(C)N1CCC(CO)(CCc2ccccc2)CC1 (configuration not stated)	-21	10.0*	-7	5
COc1ccc(CCNC(=O)C(C(=O)c2ccccc2)n2ccccc2=O)cc1OC (configuration not stated)	-2	11*	-8	-9
CCCCCNC(=O)c1ccc2c(=O)n(CCOC)c(=O)[nH]c2c1	-11	10.0*	-7	-13
COc1ccc(NC(=O)CCN2C(=O)c3cccc([N+](=O)[O-])c3C2=O)cc1	.	.	.	1
Cc1ccc(C(=O)N/C(=C\c2ccc(-c3cccc([N+](=O)[O-])c3)o2)C(=O)NCCCN2CCOCC2)cc1	.	.	.	43.5*
